From PubChem
EBV gp42 block = blocks Epstein-Barr virus glycoprotein 42 binding. inhibition, % (tested at 21.74 µM). 0.42% of 220,000 active. Fluorescence polarization binding assay, mP read-out. AID 1085
RBBP9 inh = blocks human serine hydrolase RBBP9; recombinant RBBP9, FP-Rh probe fluorescence polarization; inhibition, % at 7.94 µM; 0.2% of 220,000 active;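 active = inhibition above the campaign mean of all tested compounds plus 3 SD, cut at about 14% in these data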
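System: RBBP9 protein / Buffer or medium: Tris/NaCl buffer pH 8.0 with 0.1% Pluronic / Probe or stimulus: Serine-hydrolase probe FP-Rh, 375 nM pre-mixing / Dosing: 7.94 µM single dose, 0.794% DMSO / Times: enzyme-compound preincubation 30 min, then probe labeling 45 min, 25 °C / Technique: fluorescence polarization (mP), excitation 525 nm, emission 598 nm / Replication: singlicate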
14-3-3 Bad PPI = disrupts binding of bovine 14-3-3 zeta to phospho-Bad peptide; inhibition, % at 21.7 µM; TR-FRET 14-3-3zeta/Dy647-pBad peptide displacement, 1 h; AID 781; 0.71% of 220,000 active;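 active = inhibition above about 70%, limit read from the data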
eIF4E-4G inh = blocks eIF4E binding to eIF4G | AID 782 | inhibition, % at 21.7 µM | 0.37% of 220,000 active | TR-FRET eIF4E-eIF4GI(517-606) binding, 2 h;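 active = inhibition above about 30%, limit read from the data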
PKD1 kinase inh = blocks activity of human protein kinase D1 | Q15139 | PKD1 kinase fluorescence polarization assay | inhibition, % (no concentration beside the values) | 0.056% of 200,000 active
Target sequence (Q15139 whole entry, looked up): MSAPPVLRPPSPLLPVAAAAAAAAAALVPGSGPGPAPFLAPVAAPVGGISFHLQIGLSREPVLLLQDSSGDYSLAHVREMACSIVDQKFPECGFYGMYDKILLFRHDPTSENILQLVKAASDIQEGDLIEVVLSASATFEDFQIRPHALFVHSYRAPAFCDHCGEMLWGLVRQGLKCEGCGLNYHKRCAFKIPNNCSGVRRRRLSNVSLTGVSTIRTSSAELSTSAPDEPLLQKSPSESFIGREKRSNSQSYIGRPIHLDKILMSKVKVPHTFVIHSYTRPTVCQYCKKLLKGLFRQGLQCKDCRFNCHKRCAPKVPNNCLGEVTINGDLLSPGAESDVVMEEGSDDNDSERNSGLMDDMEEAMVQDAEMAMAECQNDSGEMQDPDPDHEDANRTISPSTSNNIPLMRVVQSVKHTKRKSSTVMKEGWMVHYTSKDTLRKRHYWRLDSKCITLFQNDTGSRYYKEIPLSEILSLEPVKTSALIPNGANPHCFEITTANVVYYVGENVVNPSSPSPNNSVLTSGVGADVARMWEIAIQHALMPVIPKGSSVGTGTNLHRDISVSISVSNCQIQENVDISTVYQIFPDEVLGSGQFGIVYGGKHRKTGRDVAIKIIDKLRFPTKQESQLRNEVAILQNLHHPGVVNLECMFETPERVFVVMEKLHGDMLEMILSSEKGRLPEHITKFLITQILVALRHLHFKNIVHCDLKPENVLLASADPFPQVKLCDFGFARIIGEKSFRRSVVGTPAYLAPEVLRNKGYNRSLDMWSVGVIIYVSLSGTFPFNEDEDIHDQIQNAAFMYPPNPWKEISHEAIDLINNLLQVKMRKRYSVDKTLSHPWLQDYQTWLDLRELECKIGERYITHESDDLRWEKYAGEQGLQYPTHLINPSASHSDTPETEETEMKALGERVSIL
Large screens that a line does not name were inactive; [ ] = dose if it differs, or a comment. A selection: hits, their analogues and other compounds. The true share with any hit is near 1.6%. Rule as the data show it, unless noted: active = inhibition above about 50%; inactive = the rest.

O=C(C1=NN(c2ccccc2)C2C(=O)N(c3ccc(Cl)cc3)C(=O)C12)c1ccccc1 (stereo unspecified)	EBV gp42 block 67
O[C@@H](CNC[C@H](O)c1ccccc1)c1ccccc1	none
O=C(Nc1ccccc1)Nc1sccc1-c1nc2ccccc2s1	none (no result: PKD1 kinase inh)
Cc1sc2ncnc(N3CCCC(C)C3)c2c1C (stereo unspecified)	none
CCN(CCNC(=O)C1CCCN(Cc2nc(-c3ccc(OC)cc3)oc2C)C1)c1ccccc1 (stereo unspecified)	14-3-3 Bad PPI 86
O=c1oc2c3c4c(cc2c(C(F)(F)F)c1CCN1CCOCC1)CCCN4CCC3	EBV gp42 block 139
O=C(Cn1nc2n(c1=O)-c1ccccc1SC2)N/N=C/c1ccncc1	none (no result: PKD1 kinase inh)
COc1ccccc1CCNC(=O)c1cc(-c2ccncc2)nc2ccc(Br)cc12	14-3-3 Bad PPI 92
Cc1ccccc1NCc1nnc2n1CCCCC2	none
O=C(c1ccco1)[C@@H]1[C@@H]2C(=O)N(c3ccc(F)cc3)C(=O)[C@@H]2[C@H]2C=Cc3ccccc3N21	14-3-3 Bad PPI 89[fluorescence artefact?]
O=C(N/N=C/c1ccc(OC(=O)c2ccc3c(c2)OCO3)cc1)c1cncc(Br)c1	14-3-3 Bad PPI 71
CC1=C(C#N)C(=O)NC(=O)/C1=C\c1ccc(-c2cc(C)c(C)cc2[N+](=O)[O-])o1	eIF4E-4G inh 48
O=C(CNC(=O)c1ccc(N2C(=O)c3ccccc3C2=O)cc1)OCC(=O)c1ccc(Cl)cc1	none
CCN(CC)S(=O)(=O)c1ccc(Cl)c(C(=O)Oc2cccnc2)c1	eIF4E-4G inh 58
C(=N\NC1=Nc2cccc3cccc1c23)/c1ccccc1	EBV gp42 block 148
COc1ccc(NC(=O)Nc2cccc(C(F)(F)F)c2)cn1	none
Cc1nc2scc(-c3ccccc3)c2c(=O)n1N	none
Cc1ccc(/C=N/NC(=O)C(C)Oc2ccccc2[N+](=O)[O-])s1 (stereo unspecified)	none
Cc1ccc2occ(CN3CCN(Cc4ccccc4)CC3)c(=O)c2c1	14-3-3 Bad PPI 72
Clc1ccc(/C=N/NC2=Nc3cccc4cccc2c34)cc1	none
COc1ccc(-c2nnc(Nc3ccc(S(=O)(=O)Nc4nccs4)cc3)c3ccccc23)cc1	EBV gp42 block 52
O=C(Nc1cccc(S(=O)(=O)NC2=NCCCCC2)c1)c1cc(-c2ccco2)nc2ccccc12	eIF4E-4G inh 35 (no result: PKD1 kinase inh)
O=C(Cc1c(Cl)cccc1Cl)NC1=NCCS1	none
Cc1c(NC(=O)COC(=O)c2ccc(F)c(S(=O)(=O)N3CCOCC3)c2)c(=O)n(-c2ccccc2)n1C	none
CC(Cc1cccnc1)NC(=O)c1ccccc1OC1CCN(S(C)(=O)=O)CC1 (stereo unspecified)	none
CC(=O)Oc1ccccc1-n1c(C)nc(=O)c(-c2ccccc2)c1C	none (no result: PKD1 kinase inh)
Cc1ccccc1Nc1nc(N)nc(CSc2nc3ccccc3c(=O)n2C)n1	none
Cc1cccc2cc3c(N)c(C(=O)Nc4ccc(N5CCOCC5)cc4)sc3nc12	none
CCOC(=O)C1CCCN(c2nc3ccccc3nc2C(C#N)C(=O)NCc2ccccc2)C1 (stereo unspecified)	EBV gp42 block 54
COc1cccc(Oc2c(C)oc3c(CN4CCCC4)c(O)ccc3c2=O)c1	none (no result: PKD1 kinase inh)
CC1=NNC(=O)/C1=C\c1cn(-c2ccccc2)nc1-c1cccs1	none
C=CCN1C(=O)CS/C1=N/c1nccs1	none
O=C(NCCCn1ccnc1)c1cc(-c2cccc(O)c2)on1	none (no result: PKD1 kinase inh)
Cc1ccc(-c2ccc(/C=C3/NC(=O)NC3=O)o2)cc1[N+](=O)[O-]	14-3-3 Bad PPI 90[fluorescence artefact?]
CCOc1cc(C2C(C#N)=C(N)OC(C)=C2C(C)=O)cc(Br)c1O (stereo unspecified)	EBV gp42 block 51
O=C(/C=C/c1ccncc1)c1cc(Cl)ccc1O	none (no result: PKD1 kinase inh)
COc1ccc(CNC(=O)c2c(F)c(F)c(F)c(F)c2F)cc1	none
CCN1CCN(CC(=O)N2N=C(c3cccs3)CC2c2ccc(OC)c(OC)c2)C(=O)C1=O (stereo unspecified)	EBV gp42 block 64
COc1ccc(/C(O)=C/c2nc3ccccc3n(-c3ccccc3)c2=O)cc1	EBV gp42 block 59 (no result: 14-3-3 Bad PPI, eIF4E-4G inh)
O=C(/C=C/c1ccccc1)CC(=O)c1ccccc1O	none
CC(C)C(c1nnnn1Cc1ccco1)N1CCN(C2CCCC2)CC1 (stereo unspecified)	none
Cc1ccc(SCCC(=O)OC(C(=O)NC(N)=O)C(C)C)cc1 (stereo unspecified)	none
N#C/C(=C(/O)c1ccc(-c2cccc([N+](=O)[O-])c2)o1)c1nc2ccccc2s1	EBV gp42 block 86, 14-3-3 Bad PPI 92
CC1CCN(C(c2nnnn2CCc2ccccc2)C(C)C)CC1 (stereo unspecified)	none
O=C(N/N=C/c1cc(Cl)cc(Cl)c1O)c1ccncc1	EBV gp42 block 57 (no result: PKD1 kinase inh)
N#CC1=C(N)OC2=C(CCc3ccccc32)C1c1ccccc1 (stereo unspecified)	none
COC(=O)c1oc2ccccc2c1NC(=O)/C=C/C(=O)O	none
CCC(CC)C(=O)NCc1ccc(OC)cc1	14-3-3 Bad PPI 76
Cc1cc(C)n2c(SC/C(O)=C(\C#N)c3nc4ccccc4[nH]3)nnc2n1	EBV gp42 block 67
CS/C(=N\S(=O)(=O)c1cccs1)NC(=O)CSc1nc2ccccc2s1	14-3-3 Bad PPI 73
Cc1ccc(S(=O)(=O)c2c(N)n(CCCN(C)C)c3nc4ccccc4nc23)cc1	none (no result: PKD1 kinase inh)
CC(C)n1c(=S)[nH]c2scc(-c3cccs3)c2c1=O	eIF4E-4G inh 42 (no result: PKD1 kinase inh)
CCn1c(C)nc2cc(C(=O)N/N=C/c3ccc(O)c(O)c3O)ccc21	eIF4E-4G inh 78
O=C(O)CCCCC1CCSS1 (stereo unspecified)	EBV gp42 block 102, 14-3-3 Bad PPI 99, eIF4E-4G inh 72
O=C(Cc1ccc(Cl)cc1)N/N=C/c1ccncc1	none
Cc1ccc(NC2(c3nnnn3-c3c(C)cccc3C)CCCCC2)cc1	none
O=C(NCCCNCCCNC(=O)c1ccccn1)c1ccccn1	none
OCCCN=c1cc(-c2ccccc2)oc2ccc(Cl)cc12	14-3-3 Bad PPI 193[fluorescence artefact?]
COC(=O)CNC(=O)CN1C(=O)N(c2ccccc2)C(N(O)C(=O)Nc2ccccc2)C1(C)C (stereo unspecified)	none
COc1ccc(C2CC(=O)Oc3c(C(CCN4CCCC(C)C4)c4ccc(N(C)C)cc4)c(OC)cc(OC)c32)cc1 (stereo unspecified)	eIF4E-4G inh 43 (no result: RBBP9 inh, PKD1 kinase inh)
O=c1oc2c(CN3CCOCC3)c(O)ccc2c2c1CCC2	none (no result: 14-3-3 Bad PPI, eIF4E-4G inh)
CC(=O)OC[C@H]1O[C@@H](n2ncc(=O)[nH]c2=O)[C@H](OC(C)=O)[C@@H]1OC(C)=O	14-3-3 Bad PPI 71
O=C1OC(c2cccs2)=N/C1=C/c1ccc(-c2cccc(C(=O)O)c2)o1	14-3-3 Bad PPI 76, eIF4E-4G inh 36
